High-throughput results (PubChem)
An excerpt weighted towards active compounds, which were near 4.6% of everything screened.
CHO parental Ca – counter-screen for OX1R antagonists: effect in parental CHO cells; parental CHO-K1, ATP-induced calcium, Fluo-8 fluorescence; inhibition, % at 5.6 µM; 330,000 tested, 0.63% active;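 active = inhibition above that plate's mean sample inhibition plus 3 SD, cut at about 26% in these data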;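 note: 0% = ATP-challenged DMSO wells and 100% = DMSO wells without ATP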
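Test system: untransfected parental CHO cell line. Compound: one dose, 5.6 µM nominal. Detection: intracellular calcium via Fluo-8 no-wash fluorescent dye. Measure: % inhibition. Benchmarks: ATP-challenged DMSO wells low, unchallenged DMSO wells high.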
TAAR1 ag – human TAAR1 agonism; Q96RJ0; CHO RD-HGA16 TAAR1, Fluo-8 calcium fluorescence; vehicle wells 0%, saturating PEA agonist 100%; activation, % at 3 µM; 360,000 tested, 0.99% active; AID 624467;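 active = activation above the mean activation of all test compounds in the run plus 3 SD, cut at about 38% in these data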
Target sequence (Q96RJ0 whole entry, looked up): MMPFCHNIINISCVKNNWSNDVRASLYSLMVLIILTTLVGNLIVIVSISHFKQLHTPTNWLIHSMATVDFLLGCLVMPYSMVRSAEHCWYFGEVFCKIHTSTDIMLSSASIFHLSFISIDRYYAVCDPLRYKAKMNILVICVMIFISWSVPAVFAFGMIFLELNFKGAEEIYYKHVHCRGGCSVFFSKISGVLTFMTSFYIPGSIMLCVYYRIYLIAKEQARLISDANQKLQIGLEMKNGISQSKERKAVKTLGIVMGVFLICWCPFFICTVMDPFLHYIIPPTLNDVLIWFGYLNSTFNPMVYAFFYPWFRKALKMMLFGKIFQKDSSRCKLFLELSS
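Assay system – CHO-derived RD-HGA16 cells with stable Gα16 and human TAAR1 · Compound dosing – one-point dosing at 3 µM (nominal) · Incubation – 17-24 h seeding, 75 min 37 °C dye, 30 min RT · Measured by – kinetic Fluo-8 calcium fluorescence · Control set – DMSO vehicle as 0%, PEA at EC100 as 100% · Repeats – single well for each compound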
TAAR1 antagonist – antagonists of human TAAR1 | Q96RJ0 | inhibition, % at 3 µM | CHO RD-HGA16 TAAR1, Fluo-8 calcium fluorescence, antagonist | 360,000 tested, 1.5% active;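 active = inhibition above a per-plate cutoff, the mean inhibition of test compounds on that plate plus 3 SD, cut at about 49% in these data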;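 note: 0% = DMSO plus EC80 beta-PEA response and 100% = DMSO alone without agonist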
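Test system: RD-HGA16 CHO cells with stable hTAAR1 and Gα16 / Probe or stimulus: EC80 β-phenethylamine stimulus / Times: seeding 17-24 h prior, 75-min 37 °C, 30-min RT dye loading / Detection: Fluo-8 calcium-sensitive fluorescence / Read-out basis: % inhibition scaled between DMSO and EC80 PEA controls / Repeats: singlicate, one well per test compound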
OX1R antag-1 – OX1R (human) antagonism. O43613. OX1R-expressing cells, FRET antagonist read-out. inhibition, % at 6.6 µM. 330,000 tested, 1.8% active. AID 485270; in the data active = inhibition mostly above about 38%, no sharp cut-off; inactive = mostly below about 40%;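 note: 0% = agonist challenge alone and 100% = reference antagonist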
OX1R antag-2 – blocks the human orexin 1 receptor; O43613; CHO/OX1R cells, Fluo-8 calcium fluorescence, orexin A; inhibition, % at 5 µM; 330,000 tested, 0.43% active; AID 434989;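 active = inhibition above its plate's threshold, mean inhibition of all tested compounds on the plate plus 3 SD, cut at about 37% in these data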;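 note: 0% = orexin A challenge wells and 100% = SB-334867-A antagonist wells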
GPR7 antagonist – antagonists of human GPR7 (neuropeptides B/W receptor 1) | inhibition, % at 4.4 µM | P48145 | GPR7-expressing cells, fluorescence antagonist assay | 290,000 tested, 1.1% active | AID 1861; in the data active = inhibition above about 16%, passing the limit was not always enough;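 note: cells stimulated with the agonist NPW; 0% = agonist with vehicle and 100% = vehicle without agonist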
Target sequence (P48145 whole entry, looked up): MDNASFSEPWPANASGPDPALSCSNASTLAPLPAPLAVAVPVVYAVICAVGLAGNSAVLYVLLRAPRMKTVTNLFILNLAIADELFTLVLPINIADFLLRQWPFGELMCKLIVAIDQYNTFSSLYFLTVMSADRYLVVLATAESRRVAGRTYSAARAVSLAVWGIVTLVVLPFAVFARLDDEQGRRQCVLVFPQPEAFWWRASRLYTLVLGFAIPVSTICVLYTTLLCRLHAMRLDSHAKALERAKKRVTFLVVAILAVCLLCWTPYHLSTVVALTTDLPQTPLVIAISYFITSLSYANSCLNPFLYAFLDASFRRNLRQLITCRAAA
* hit, by the source's call.

`O=C(Nc1ccc(Cl)cc1)OCc1ccccn1` gave CHO parental Ca 40*, TAAR1 ag 9, TAAR1 antagonist 12, OX1R antag-1 21, OX1R antag-2 20 and GPR7 antagonist 3.
Screening c1ccc2c(c1)OCC(CNCC1COc3ccccc3O1)O2 (stereo not given) returned CHO parental Ca -15, TAAR1 ag 5, TAAR1 antagonist 1, OX1R antag-1 9, OX1R antag-2 -25 and GPR7 antagonist -6.
For CCNC(=O)C1(C)CCCN(C(=O)c2ccc(C(F)(F)F)nc2C)C1 (stereo not given) the results were TAAR1 ag 3 and TAAR1 antagonist -23.
`COc1ccccc1NC(=O)C(C)OC(=O)Cc1ccsc1` (stereo not given) gave TAAR1 ag 0 and TAAR1 antagonist -31.
For COc1cc(C(O)c2nc(-c3ccccc3OC)cs2)ccc1F (stereo not given) the results were TAAR1 ag 1 and TAAR1 antagonist -5.
Screening CCC1Sc2ccccc2N(CC(=O)NCc2ccc3c(c2)OCO3)C1=O (stereo not given) returned CHO parental Ca -10, TAAR1 ag 17, TAAR1 antagonist 50*, OX1R antag-1 24, OX1R antag-2 -7 and GPR7 antagonist 1.
Screening Cc1cc(C)c2c(N)c(C(=O)c3ccccc3Cl)sc2n1 returned CHO parental Ca -2, TAAR1 ag 15, TAAR1 antagonist 34, OX1R antag-1 12, OX1R antag-2 7 and GPR7 antagonist -2.
O=S(=O)(c1ccccc1)N1CCCc2ccccc21 was read as CHO parental Ca 3, OX1R antag-1 17, OX1R antag-2 -14 and GPR7 antagonist -12.
Screening CC(C)c1c(C(=O)N/N=C/C=C/c2ccccc2)nnn1-c1nonc1N returned CHO parental Ca -8, TAAR1 ag 42*, TAAR1 antagonist 34, OX1R antag-1 -1, OX1R antag-2 -15 and GPR7 antagonist 6.
Cc1ccc(-n2cc(CN3CCC(CO)(Cc4ccccc4)CC3)cn2)cc1 was read as CHO parental Ca -18, TAAR1 ag 5, TAAR1 antagonist 19, OX1R antag-1 11, OX1R antag-2 -29 and GPR7 antagonist 20*.
COc1ccc(-c2nc(N3CCCCCC3)sc2C(=O)c2ccccc2)cc1 was read as CHO parental Ca 36*, TAAR1 ag 42*, TAAR1 antagonist 80*, OX1R antag-1 39, OX1R antag-2 56* and GPR7 antagonist -6.
COc1ccc(C(=O)c2ccc([N+](=O)[O-])cc2)cc1S(=O)(=O)N1CCC(C(=O)O)CC1 was read as CHO parental Ca -4, TAAR1 ag 1, TAAR1 antagonist -12, OX1R antag-1 53*, OX1R antag-2 -14 and GPR7 antagonist -6.
Screening C=CC[C@@H](CC(=O)N[C@@H](CO)Cc1ccccc1)C(=O)N[C@@H](COC(=O)[C@@H](CC=C)Cc1ccc(F)cc1)Cc1ccccc1 returned CHO parental Ca -17, TAAR1 ag 1, TAAR1 antagonist 9, OX1R antag-1 3 and OX1R antag-2 -13.
CCc1cc(=O)oc2cc(OCC(=O)N3CCC(C(=O)O)CC3)ccc12 was read as CHO parental Ca -11, TAAR1 ag 1, TAAR1 antagonist -11, OX1R antag-1 6, OX1R antag-2 11 and GPR7 antagonist -11.
For O=C(NCc1cccs1)c1ccc2nc([C@@H]3O[C@H](CO)[C@H](O)[C@H](O)[C@H]3O)[nH]c2c1 the results were TAAR1 ag 1 and TAAR1 antagonist -6.
O=C(Nc1cccc2cccnc12)c1cccc([N+](=O)[O-])c1 was read as CHO parental Ca -16, TAAR1 ag 0, TAAR1 antagonist -6, OX1R antag-1 16, OX1R antag-2 -10 and GPR7 antagonist -15.
Screening COc1ccc(CN2C[C@@]3(O)CC[C@@H](O)[C@@H](OC)[C@@H]3[C@@](C)(O)[C@@H]2CC=C(C)C)cc1 returned TAAR1 ag 1 and TAAR1 antagonist -19.
Screening CCOc1ccc(N2C(=O)CC(NCCc3c[nH]c4ccccc34)C2=O)cc1 (stereo not given) returned CHO parental Ca -7, TAAR1 ag 8, TAAR1 antagonist -1, OX1R antag-1 61*, OX1R antag-2 14 and GPR7 antagonist -1.
Screening COc1ccc(OCCNC(=O)C2(C)CCN2Cc2ccc3ccccc3c2)cc1 (stereo not given) returned TAAR1 ag 2 and TAAR1 antagonist 42.
For CN(CCO)c1cc(Sc2nc3ccccc3s2)c2nonc2c1[N+](=O)[O-] the results were CHO parental Ca 88*, TAAR1 ag 18, TAAR1 antagonist 39, OX1R antag-1 67*, OX1R antag-2 70* and GPR7 antagonist -11.
`O=C(Nc1cccc(Cl)c1)c1nc[nH]c1C(=O)Nc1ccccc1F` gave TAAR1 ag 2 and TAAR1 antagonist -24.
`CC(=O)N(Cc1c(C#N)c2ccccc2n1C)c1ccccc1` gave CHO parental Ca -12, TAAR1 ag 5, TAAR1 antagonist -28, OX1R antag-1 14, OX1R antag-2 -21 and GPR7 antagonist 2.
CN(/N=C\c1ccc(O)c(O)c1)c1nc(-c2ccccc2)cc(-c2ccccc2)n1 was read as CHO parental Ca 28*, TAAR1 ag 3, TAAR1 antagonist 41, OX1R antag-1 11, OX1R antag-2 -4 and GPR7 antagonist -9.
For CN(C)c1nc(OCCNC(=O)Nc2ccccc2)nc(N2CCOCC2)n1 the results were TAAR1 ag 3, TAAR1 antagonist 0 and GPR7 antagonist -16.
Screening COc1cc(NC(=O)c2cc3cccc(OC)c3o2)cc(C(=O)Nc2cccc(C(F)(F)F)c2)c1 returned CHO parental Ca 42*, TAAR1 ag 21, TAAR1 antagonist 87*, OX1R antag-1 12 and OX1R antag-2 24.
COc1ccc(CCn2c(=N)c(C(=O)NCc3ccco3)cc3c(=O)n4ccccc4nc32)cc1 was read as CHO parental Ca 2, TAAR1 ag 3, TAAR1 antagonist 17, OX1R antag-1 47*, OX1R antag-2 -8 and GPR7 antagonist -2.
`COc1ccc2[nH]c(=O)c(CN(Cc3cccs3)S(=O)(=O)c3c(C)ccc4nsnc34)cc2c1` gave CHO parental Ca -16, TAAR1 ag 30, TAAR1 antagonist 55*, OX1R antag-1 17, OX1R antag-2 -18 and GPR7 antagonist -7.
For COc1cc(OC)cc(C(=O)Nc2nc(CC(=O)NCc3ccccc3OC)cs2)c1 the results were CHO parental Ca -22, TAAR1 ag 6, TAAR1 antagonist 56*, OX1R antag-1 13 and OX1R antag-2 -30.
Screening CSc1nnc(N2C(=O)C(O)=C(C(=O)c3ccco3)C2c2ccc(F)cc2)s1 (stereo not given) returned CHO parental Ca 32, TAAR1 ag 3, TAAR1 antagonist -32, OX1R antag-1 6, OX1R antag-2 37 and GPR7 antagonist -6.
`O=C(COC(=O)c1c2c(nc3ccccc13)/C(=C/c1cccc([N+](=O)[O-])c1)CCC2)NC1CCS(=O)(=O)C1` (stereo not given) gave CHO parental Ca 10, TAAR1 ag 11, TAAR1 antagonist 51*, OX1R antag-1 30, OX1R antag-2 15 and GPR7 antagonist 8.
